Assay results pooled from the literature.
Lines come from different studies, so protocols differ.
BCHE: Cholinesterase (BCHE, Equus caballus, UniProt P81908)
SLC6A4: Sodium-dependent serotonin transporter (SLC6A4, Homo sapiens, UniProt P31645)

SMILES | target | test | setting | IC50 [µM]
I/C=C/CN1CCN(CCc2ccc3c(c2)CCO3)CC1 | Sigma non-opioid intracellular receptor 1 (Sigmar1, Mus musculus, UniProt O55242) | ligand displacement, radioligand | cell membranes | 0.00068
NC(=O)NO | Urease (Canavalia ensiformis, UniProt P07374) | enzyme activity, inhibitor |  | 7.42
COC(=O)[C@H](CCC(=O)Nc1cccc2c1ccn2Cc1cccc(C(N)=O)c1)NC(=O)OCc1ccccc1 | NAD-dependent protein deacetylase sirtuin-3, mitochondrial (SIRT3, Homo sapiens, UniProt Q9NTG7) | enzyme activity, inhibitor |  | 3.6
O=C(CNC(=S)NN=Cc1ccc([N+](=O)[O-])cc1)c1ccc(Cl)cc1 | BCHE | enzyme activity, inhibitor, Ellman |  | 425
Clc1ccc2c(C3=CCN(CC[C@@H]4CNc5ccccc54)CC3)c[nH]c2c1 | SLC6A4 | ligand displacement, radioligand | cell membranes | 0.205
CC=C1[C@H]2C=C(C)C[C@]1(N(C)C)c1ccc(=O)n(C)c1C2 | BCHE | enzyme activity, inhibitor, Ellman |  | 259
C#CCN(C)c1nc(NCCCC2CCN(Cc3ccccc3)CC2)c(C#N)cc1C#N | BCHE | enzyme activity, inhibitor, Ellman |  | 1.19
CC=C1[C@H]2C=C(C)C[C@]1(N)c1cc(OCCC)c(=O)[nH]c1C2 | BCHE | enzyme activity, inhibitor, Ellman |  | 87.3
Clc1ccc2c(C3CCN(CCc4c[nH]c5ccccc45)CC3)c[nH]c2c1 | SLC6A4 | ligand displacement, radioligand | cell membranes | 0.0021
CC=C1[C@H]2C=C(C)C[C@]1(N)c1cc(N)c(=O)[nH]c1C2 | BCHE | enzyme activity, inhibitor, Ellman |  | 525
C[C@@H](O)[C@@H]1NC(=O)[C@H](CCCCN)NC(=O)[C@@H](Cc2c[nH]c3ccccc23)NC(=O)[C@H](Cc2ccc(O)cc2)NC(=O)[C@@H](NC(=O)[C@@H](Cc2ccccc2)NC(=O)CCC(C(=O)O)N2CCN(C(CCC(=O)O)C(=O)O)CCN(C(CCC(=O)O)C(=O)O)CC2)CSSC[C@@H](C(=O)N[C@H](CO)[C@@H](C)O)NC1=O (stereo partly shown) | Somatostatin receptor type 2 (Rattus norvegicus, UniProt P30680) | ligand displacement, radioligand |  | 0.125
CC=C1[C@H]2C=C(C)C[C@]1(N)c1cc(OCCCC)c(=O)[nH]c1C2 | BCHE | enzyme activity, inhibitor, Ellman |  | 16.9
O=P(O)(O)Oc1ccccc1OP(=O)(O)O | Signal transducer and activator of transcription 5A, SH2 (Homo sapiens, UniProt P42229) | ligand displacement, FP |  | 69
